From ChEMBL document CHEMBL1136968, “Structurally simple inhibitors of lanosterol 14alpha-demethylase are efficacious in a rodent model of acute Chagas disease” (J Med Chem, 2009) come the findings set out here.

Each structure is given as a SMILES string. Calls of active or inactive are those of the source. The calls are words filed in the database; no cut-off is given here.

The test system of data set [1] is Trypanosoma cruzi. Nature of the data set: Antitrypanosomal activity against Trypanosoma cruzi Tulahuen amastigotes in mouse 3T3 cells by beta-galactosidase reporter gene assay. It counts as functional, organism-based. The conditions noted are these: NIH3T3. The gist of the method:
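Tulahuen strain (TCII lineage) grown as intracellular amastigotes in murine 3T3 fibroblasts in 96-well plates. EC50 determined from triplicate screens. Standard errors within assays stayed below 15%.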

A short description of data set [2]: Toxicity against mouse 3T3 cells by resazurin assay. It counts as cell-based. The conditions noted are these: NIH3T3 cells. A digest of the protocol: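 Murine 3T3 fibroblasts screened separately from the parasites. Host-cell growth was quantified by resazurin read-out and EC50 determined.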
In general terms: Resazurin is reduced to fluorescent resorufin, in cell work by metabolically active cells.

Data set [3] deals with Sterol 14-alpha demethylase (Trypanosoma cruzi (strain CL Brener)) (UniProt Q7Z1V1). Nature of the data set: Binding affinity to Trypanosoma cruzi lanosterol 14-alpha-demethylase expressed in Escherichia coli assessed as enzyme spectral change by difference spectroscopy.
Chain of Sterol 14-alpha demethylase (Trypanosoma cruzi (strain CL Brener)) (Q7Z1V1 whole entry, looked up): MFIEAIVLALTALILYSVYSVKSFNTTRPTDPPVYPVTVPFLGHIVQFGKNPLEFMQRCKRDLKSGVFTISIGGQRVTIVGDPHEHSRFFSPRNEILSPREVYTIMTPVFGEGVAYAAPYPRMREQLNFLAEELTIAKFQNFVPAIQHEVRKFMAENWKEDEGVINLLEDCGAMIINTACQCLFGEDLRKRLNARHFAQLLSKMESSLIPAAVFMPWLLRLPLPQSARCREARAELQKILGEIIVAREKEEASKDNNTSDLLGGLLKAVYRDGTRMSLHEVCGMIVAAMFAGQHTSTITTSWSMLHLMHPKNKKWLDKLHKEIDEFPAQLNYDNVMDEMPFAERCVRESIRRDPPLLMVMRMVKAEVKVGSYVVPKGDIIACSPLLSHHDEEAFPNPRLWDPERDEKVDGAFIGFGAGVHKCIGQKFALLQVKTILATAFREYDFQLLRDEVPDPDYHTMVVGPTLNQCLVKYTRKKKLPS
Data set [4] concerns the target Sterol 14-alpha demethylase (Trypanosoma cruzi (strain CL Brener), UniProt Q7Z1V1). Nature of the data set: Binding affinity to Trypanosoma cruzi lanosterol 14-alpha-demethylase expressed in Escherichia coli assessed as equilibrium dissociation constant for enzyme-inhibitor complex by difference spectroscopy.
Data set [5] is described as follows: Cmax in Trypanosoma cruzi infected BALB/c mouse model of acute Chagas disease at 50 mg/kg, po administered as single dose. In kind it is ADME, organism-based. The conditions noted are these: in vivo. On the set-up: dose 50 mg/kg, route oral. A digest of the protocol: (§1)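 BALB/c females, 7–8 weeks, ~20 g, groups of three; single oral gavage at 50 mg/kg, given as a 10 mg/ml suspension in 20% (w/v) hydroxypropyl beta-cyclodextrin, 100 µL. Tail blood (40 µL) taken at timed intervals into heparinized capillaries. Plasma was separated, frozen and analysed later. Sampling ran to 5 hr. Values are averages from 3 mice.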

The nature of data set [6]: Tmax in Trypanosoma cruzi infected BALB/c mouse model of acute Chagas disease at 50 mg/kg, po administered as single dose. It counts as ADME, organism-based. Also noted: dose 50 mg/kg, route oral. The conditions noted are these: in vivo. The gist of the method:
as §1

A short description of data set [7]: AUC (0 to 5 hrs) in Trypanosoma cruzi infected BALB/c mouse model of acute Chagas disease at 50 mg/kg, po administered as single dose. It counts as ADME, organism-based. Also noted: dose 50 mg/kg, route oral. The settings on record: in vivo. The gist of the method:
as §1

For data set [8], the system named is Trypanosoma cruzi. Nature of the data set: Antitrypanosomal activity against Trypanosoma cruzi Tulahuen infected BALB/c mouse model of acute Chagas disease assessed as parasitemia burden in blood at 50 mg/kg, po administered twice daily 7 days after parasite infection for 21 days measured 100 days postinfection by PCR assay relative to untreated control. It counts as functional, organism-based. Also noted: dose 50 mg/kg. A digest of the protocol: (§2)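 BALB/c females, 7–8 weeks, infected subcutaneously with 1 × 10^4 Tulahuen trypomastigotes; all were parasitemic by day 7. Groups of 6 were dosed by oral gavage twice daily on days 7–27 in 20% (w/v) hydroxypropyl beta-cyclodextrin, 100 µL per dose; vehicle group as control. Parasitemia was counted in 5 µL tail blood over 50 high-power fields through day 97. At day 100, 200 µL whole blood was tested by PCR.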

For data set [9], the system named is Mus musculus. Nature of the data set: Toxicity in Trypanosoma cruzi Tulahuen infected BALB/c mouse model of acute Chagas disease assessed as incidence of side effects at 50 mg/kg, po administered twice daily 7 days after parasite infection for 21 days. On the set-up: dose 50 mg/kg, route oral. The conditions noted are these: in vivo. In kind it is organism-based. A digest of the protocol:
as §2

Data set [10] has as its system Mus musculus. The data set can be described thus: Toxicity in Trypanosoma cruzi Tulahuen infected BALB/c mouse model of acute Chagas disease assessed as mouse survival at 50 mg/kg, po administered twice daily 7 days after parasite infection for 21 days measured 100 days postinfection. It counts as organism-based. On the set-up: dose 50 mg/kg, route oral. The settings on record: in vivo, 2400 h. The gist of the method:
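Subcutaneous infection of female BALB/c mice (7–8 wk) with 1 × 10^4 Tulahuen trypomastigotes. Groups of 6 given oral gavage twice daily, days 7–27, in 20% (w/v) hydroxypropyl beta-cyclodextrin. Parasitemia followed by counting 50 high-power fields of 5 µL tail blood through day 97. Pre-morbid mice euthanized; survival and side effects recorded to termination at day 100.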

The nature of data set [11]: Terminal half life in mouse. It counts as ADME, organism-based. The conditions noted are these: in vivo, read-out: beta t1/2 (converted).
A short description of data set [12]: Terminal half life in rat. It counts as ADME, organism-based. The settings on record: in vivo, read-out: beta t1/2 (converted).
Data set [13] concerns Trypanosoma cruzi. Nature of the data set: Antitrypanosomal activity against Trypanosoma cruzi Tulahuen infected BALB/c mouse model of acute Chagas disease assessed as parasitemia burden in blood at 20 mg/kg, po administered twice daily 7 days after parasite infection for 21 days measured 100 days postinfection by PCR assay relative to untreated control. It counts as functional, organism-based. On the set-up: dose 20 mg/kg. The gist of the method:
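Female BALB/c mice (7–8 wk) infected s.c. with 1 × 10^4 Tulahuen trypomastigotes; blood parasites seen by day 7. Groups of 6 dosed by oral gavage twice daily, days 7–27, in 20% (w/v) hydroxypropyl beta-cyclodextrin vehicle. Vehicle group as control. Mice sacrificed at day 100; 200 µL whole blood tested by PCR for T. cruzi; scored as positive mice per group.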

Data set [14] can be described thus: Plasma concentration in mouse at 30 mg/kg, po after 1 hr. In kind it is ADME, organism-based. On the set-up: dose 30 mg/kg, route oral.
Data set [15] in a line: Half life in mouse at 30 mg/kg, po. In kind it is ADME, organism-based. On the set-up: dose 30 mg/kg, route oral. The settings on record: in vivo.
Data set [16] relates to Trypanosoma cruzi. The data set can be described thus: Antitrypanosomal activity against Trypanosoma cruzi infected mouse model of acute Chagas disease assessed as parasitemia burden in blood at 50 mg/kg, po administered twice daily for 14 days relative to untreated control. It counts as functional.

Chain of Sterol 14-alpha demethylase (Q7Z1V1 whole entry): as the sequence (Q7Z1V1 whole entry, looked up) above

As a reminder, the EC50 is the concentration giving half of the maximal effect. A low value points to an effect from little substance. In general, Kd refers to the concentration at which binding is half-saturated. For orientation: Cmax means the maximum level reached in the sampled fluid or tissue. One may read the Tmax as the time from dosing to the highest level. By AUC(0-t) is commonly meant the area under the concentration-time curve up to a stated or last time point. For `Nc1cc(-c2ccccc2)ccc1Cn1cncc1CNc1ccc(Cl)c(-c2ccccc2)c1`, the concentration giving a half-maximal response (EC50) was 1.2 nM with Trypanosoma cruzi [1] and more than 1000 nM in data set [2]. For the same compound, the outcome in data set [3] was Active. Besides, in [4], the Kd was less than 2200 nM. In data set [5], this compound returned a peak concentration (Cmax) of 2400 ng/mL. In addition, the Tmax in data set [6] came out at 0.8 h. In data set [7], this compound had an area under the curve AUC(0-t) at 4 h of 6300 ng·h/mL. Besides, the outcome with Trypanosoma cruzi [8] was inactive. Also, the Activity result in the data set on Mus musculus [9] and in the data set on Mus musculus [10] was “Non-toxic” throughout.

For `CC[C@@H]([C@H](C)O)n1ncn(-c2ccc(N3CCN(c4ccc(OC[C@@H]5CO[C@@](Cn6cncn6)(c6ccc(F)cc6F)C5)cc4)CC3)cc2)c1=O` [POSACONAZOLE], the half-life in [11] and in data set [12] was 7 h in each case. Moreover, the outcome in the data set on Trypanosoma cruzi [13] was Active.

As to `c1ccc(-c2ccc(Cn3cncc3CNc3ccc(-c4nc5ccccc5s4)c(-c4ccccc4)c3)cc2)cc1`, the concentration at 1 h in data set [14] worked out at 16 µM. For the same compound, the half-life in data set [15] was 4 h. For the same compound, the Activity in the data set on Trypanosoma cruzi [16] is given as 1%. Also, the EC50 was 7 nM in the data set on Trypanosoma cruzi [1] and more than 1000 nM in data set [2].

In the case of `Nc1cc(-c2ccccc2)ccc1Cn1cncc1CNc1ccc(-c2nc3ccccc3s2)c(-c2ccccc2)c1`, the values for the EC50 (with Trypanosoma cruzi [1]; in data set [2]) were 0.4 nM and more than 1000 nM, respectively. Besides, the outcome (in [3]; with Trypanosoma cruzi [13]) was Active. For the same compound, the dissociation constant Kd in data set [4] is less than 2200 nM. In data set [5], this compound yielded a Cmax of 7200 ng/mL. For the same compound, the Tmax in [6] was determined as 1.7 h. For the same compound, the area under the curve AUC(0-t) at 4 h in data set [7] was 28700 ng·h/mL. In addition, the Activity entry with Mus musculus [9] and in the data set on Mus musculus [10] was “Non-toxic” in each case.

Take `COC(=O)c1ccc(NCc2cncn2Cc2cccc(N)c2)cc1-c1ccccc1`: the EC50 with Trypanosoma cruzi [1] was 130 nM; in data set [2], more than 10000 nM.

Turning to `c1ccc(-c2ccc(Cn3cncc3CNc3ccc(-c4onc5ccccc45)c(-c4ccccc4)c3)cc2)cc1`, the values for the concentration giving a half-maximal response (EC50) (in the data set on Trypanosoma cruzi [1]; in data set [2]) were 50 nM and more than 10000 nM, respectively.

For the compound `COc1ccc(NCc2cncn2Cc2ccc(-c3ccccc3)cc2)cc1-c1ccccc1`, the results for the EC50 (in the data set with Trypanosoma cruzi [1]; in data set [2]) were 7 nM and more than 1000 nM, respectively.

In the case of `CN(C)C(=O)c1ccc(NCc2cncn2Cc2ccc(-c3ccccc3)cc2)cc1-c1ccccc1`, the EC50 is 9.3 nM with Trypanosoma cruzi [1] and more than 1000 nM in data set [2].

Regarding `N#Cc1ccc(NCc2cncn2Cc2ccc(-c3ccccc3)cc2)cc1-c1ccccc1`, the values for the EC50 (with Trypanosoma cruzi [1]; in [2]) were 1.3 nM and more than 1000 nM, respectively.

Turning to `Clc1ccc(Cn2cncc2CNc2ccc(-c3nc4ccccc4s3)c(-c3ccccc3)c2)cc1`, the 50% effective concentration (EC50) with Trypanosoma cruzi [1] was 250 nM; in data set [2], more than 1000 nM.

In the case of `CCCC(=O)c1ccc(NCc2cncn2Cc2ccc(-c3ccccc3)cc2)cc1-c1ccccc1`, the EC50 in the data set on Trypanosoma cruzi [1] was 40 nM; in [2] it was more than 10000 nM.
